Data published in ChEMBL document CHEMBL3588793, “Small molecule inhibitors of HIVgp41 N-heptad repeat trimer formation” (Bioorg Med Chem Lett, 2015).
The source made the active and inactive calls. The rule behind the calls is not given here.

How the values were obtained:
HL2/3 = assay: Inhibition of HIV gp41 activity assessed as inhibition of TZM-bl and HL2/3 cell fusion at 100 uM after 6 hrs by luciferase reporter assay; format: cell-based; conditions: Human immunodeficiency virus
How it was run: (§1)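 TZM-bl target cells (2.5×10^4/well) were seeded; 24 h later HL2/3 effector cells (5.0×10^4/well, […]) were added together with compound diluted in DMSO to a final 100 µM. After 6 h, Tat-driven LTR-luciferase luminescence (fusion) and cell viability were read in a combined reporter/viability kit. Six replicates; ANOVA with Tukey post hoc test against untreated co-culture.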

[1] = Inhibition of HIVgp41 activity assessed as inhibition of TZM-bl and HL2/3 cell fusion after 6 hrs by luciferase reporter assay; format: cell-based; conditions: Human immunodeficiency virus 1, HL2/3, 6 h
How it was run: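 Dose-response runs of the TZM-bl/HL2/3 co-culture luciferase fusion assay over a range of concentrations. Viability signal was scaled to the maximal signal (fraction of maximal proliferation). Each well's fusion luminescence was divided by that fraction, background was subtracted, and values were normalized to fraction of maximal effect. IC50 was taken from curve fitting.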

[2] = system: Human immunodeficiency virus; assay: Inhibition of HIVgp41 activity assessed as fluorescence intensity at 800 uM by FRET assay relative to 40 uM bithionol
[3] = Cytotoxicity against human TZM-bl cells at 100 uM; format: cell-based; how it was run: as §1
[4] = Cytotoxicity against human HL2/3 cells at 100 uM; format: cell-based; conditions: hl2/3, 100 µM; how it was run: as §1

IC50 [1] [µM]	Activity [2]	Structure (SMILES)	Activity (HL2/3)	Activity [3]	Activity [4]
58.6	inactive	COc1ccc(-c2cc(C(=O)NCc3ccc(Cl)cc3)n[nH]2)cc1S(=O)(=O)N1CCOCC1	Active	Non-toxic	Non-toxic
56.7	inactive	CCn1c(SCC(=O)N/N=C/c2cccc(Oc3ccccc3)c2)nnc1-c1ccc(OC)cc1	Active	Non-toxic	Non-toxic
